Source: paper PMC3954597 (Biochemistry, 2014)
Square brackets hold non-standard residues; d marks the D form. pY = N[C@@H](Cc1ccc(OP(=O)(O)O)cc1)C(=O)O

T1: PTP1B (Homo sapiens, UniProt P18031)
T1 sequence (P18031 1-321): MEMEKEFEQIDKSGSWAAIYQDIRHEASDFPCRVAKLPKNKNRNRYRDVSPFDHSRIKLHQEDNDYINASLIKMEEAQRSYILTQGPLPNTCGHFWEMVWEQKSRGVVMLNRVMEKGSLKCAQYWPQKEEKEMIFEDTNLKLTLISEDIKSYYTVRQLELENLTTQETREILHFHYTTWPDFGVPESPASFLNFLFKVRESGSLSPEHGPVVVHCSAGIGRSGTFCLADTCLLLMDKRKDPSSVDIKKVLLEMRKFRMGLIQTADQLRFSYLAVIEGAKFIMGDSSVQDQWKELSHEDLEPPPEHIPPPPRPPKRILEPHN

T2: R24M PTP1B (Homo sapiens, UniProt P18031, R24M)
T2 sequence (P18031 1-321 R24M): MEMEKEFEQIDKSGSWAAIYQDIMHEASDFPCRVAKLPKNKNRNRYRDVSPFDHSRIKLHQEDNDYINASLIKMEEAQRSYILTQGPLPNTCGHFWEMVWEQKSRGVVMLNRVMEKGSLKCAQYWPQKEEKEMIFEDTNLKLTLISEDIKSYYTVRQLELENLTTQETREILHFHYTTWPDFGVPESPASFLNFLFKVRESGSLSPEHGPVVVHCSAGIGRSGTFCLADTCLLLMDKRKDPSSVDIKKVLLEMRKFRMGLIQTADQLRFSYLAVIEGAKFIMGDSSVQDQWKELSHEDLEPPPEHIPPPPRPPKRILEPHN

T3: R47E PTP1B (Homo sapiens, UniProt P18031, R47E)
T3 sequence (P18031 1-321 R47E): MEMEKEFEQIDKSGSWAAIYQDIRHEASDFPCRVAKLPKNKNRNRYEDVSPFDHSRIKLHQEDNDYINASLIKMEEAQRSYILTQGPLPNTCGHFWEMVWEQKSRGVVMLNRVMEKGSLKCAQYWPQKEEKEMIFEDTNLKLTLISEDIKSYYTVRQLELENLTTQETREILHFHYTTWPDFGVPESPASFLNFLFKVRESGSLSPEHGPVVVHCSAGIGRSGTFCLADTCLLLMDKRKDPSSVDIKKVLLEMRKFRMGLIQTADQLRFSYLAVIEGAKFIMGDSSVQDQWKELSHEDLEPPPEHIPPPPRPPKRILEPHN

T4: SHP-2 (Homo sapiens, UniProt Q06124)
T4 sequence (Q06124 199-593): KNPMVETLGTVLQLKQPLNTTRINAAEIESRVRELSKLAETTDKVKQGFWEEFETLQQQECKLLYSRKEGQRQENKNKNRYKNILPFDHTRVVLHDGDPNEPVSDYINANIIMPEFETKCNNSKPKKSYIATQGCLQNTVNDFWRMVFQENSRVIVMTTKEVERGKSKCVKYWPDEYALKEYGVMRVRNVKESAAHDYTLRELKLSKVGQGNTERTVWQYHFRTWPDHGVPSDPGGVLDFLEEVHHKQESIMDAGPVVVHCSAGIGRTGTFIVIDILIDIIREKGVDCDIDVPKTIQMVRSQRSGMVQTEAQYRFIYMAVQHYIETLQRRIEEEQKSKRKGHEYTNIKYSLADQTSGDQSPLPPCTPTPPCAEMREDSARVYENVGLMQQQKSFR

T5: R47E PTP1B catalytic domain (amino acids 1-321) (human) (UniProt P18031)
T5 sequence: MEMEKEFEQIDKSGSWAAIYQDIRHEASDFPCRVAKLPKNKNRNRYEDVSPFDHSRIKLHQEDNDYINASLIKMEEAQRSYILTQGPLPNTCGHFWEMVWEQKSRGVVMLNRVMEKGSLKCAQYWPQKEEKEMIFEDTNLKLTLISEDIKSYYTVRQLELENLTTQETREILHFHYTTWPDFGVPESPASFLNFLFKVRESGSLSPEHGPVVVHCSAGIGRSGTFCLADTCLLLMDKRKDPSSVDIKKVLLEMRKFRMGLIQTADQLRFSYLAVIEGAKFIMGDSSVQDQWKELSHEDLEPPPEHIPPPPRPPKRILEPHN

T6: wild-type PTP1B catalytic domain (amino acids 1-321) (human) (UniProt P18031)
T6 sequence: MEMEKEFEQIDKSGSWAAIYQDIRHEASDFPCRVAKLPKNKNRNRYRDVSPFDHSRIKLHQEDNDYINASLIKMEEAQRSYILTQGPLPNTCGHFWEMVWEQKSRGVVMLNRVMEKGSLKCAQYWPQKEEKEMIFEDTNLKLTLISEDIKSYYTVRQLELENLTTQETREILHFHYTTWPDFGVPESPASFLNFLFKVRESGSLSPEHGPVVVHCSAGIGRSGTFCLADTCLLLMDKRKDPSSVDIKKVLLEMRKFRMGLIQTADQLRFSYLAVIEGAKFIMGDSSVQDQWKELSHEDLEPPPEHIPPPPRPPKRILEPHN

T7: R24M PTP1B catalytic domain (amino acids 1-321) (human) (UniProt P18031)
T7 sequence: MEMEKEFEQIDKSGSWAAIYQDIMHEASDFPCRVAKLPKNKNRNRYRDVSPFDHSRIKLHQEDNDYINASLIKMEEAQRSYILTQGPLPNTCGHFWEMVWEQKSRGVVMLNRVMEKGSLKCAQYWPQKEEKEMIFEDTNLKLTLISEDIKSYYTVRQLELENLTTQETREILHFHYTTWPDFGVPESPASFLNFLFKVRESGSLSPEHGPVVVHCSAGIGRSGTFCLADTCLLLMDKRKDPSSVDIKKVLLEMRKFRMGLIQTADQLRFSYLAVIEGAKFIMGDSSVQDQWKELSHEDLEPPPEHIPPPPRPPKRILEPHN


Assays:
PTP1B = molecular target: T1, PTP1B; test: PTP assay, wild-type PTP1B; format: biochemical; settings: for kcat/KM x 10^7: WT PTP1B aa 1–321, pH 7.4
Method in brief: (§1)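 E. coli-expressed catalytic domains were used: wild-type, R24M or R47E PTP1B (aa 1–321), and SHP-1 (aa 205–595). Reactions started with PTP (0.5–20000 nM final) and dephosphorylation was monitored continuously at 282 nm. kcat, KM and kcat/KM came from initial-rate fits (Michaelis–Menten, or V = kcat[E][S]/KM when KM >> [S]) or from fits of progress curves.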

R24M PTP1B = molecular target: T2, R24M PTP1B; test: PTP assay, R24M PTP1B; format: biochemical; settings: for Km / kcat / kcat/KM x 10^7: R24M PTP1B aa 1–321, pH 7.4; for WT/R24M: ratio of kcat/KM, WT over R24M PTP1B (fold reduction by the mutation)
Method in brief: as §1

R47E PTP1B = molecular target: T3, R47E PTP1B; test: PTP assay, R47E PTP1B; format: biochemical; settings: for Km / kcat / kcat/KM x 10^7: R47E PTP1B aa 1–321, pH 7.4; for WT/R47E: ratio of kcat/KM, WT over R47E PTP1B (fold decrease by the mutation)
Method in brief: as §1

SHP-1 = SHP-1 (Homo sapiens, UniProt P29350); settings: catalytic domain; cited from earlier work
SHP-2 = molecular target: T4, SHP-2; settings: catalytic domain; cited from earlier work
[1] = molecular target: T5, R47E PTP1B catalytic domain (amino acids 1-321) (human)
[2] = molecular target: T6, wild-type PTP1B catalytic domain (amino acids 1-321) (human)
[3] = molecular target: T7, R24M PTP1B catalytic domain (amino acids 1-321) (human)

Sequence of SHP-1 (P29350 205-595): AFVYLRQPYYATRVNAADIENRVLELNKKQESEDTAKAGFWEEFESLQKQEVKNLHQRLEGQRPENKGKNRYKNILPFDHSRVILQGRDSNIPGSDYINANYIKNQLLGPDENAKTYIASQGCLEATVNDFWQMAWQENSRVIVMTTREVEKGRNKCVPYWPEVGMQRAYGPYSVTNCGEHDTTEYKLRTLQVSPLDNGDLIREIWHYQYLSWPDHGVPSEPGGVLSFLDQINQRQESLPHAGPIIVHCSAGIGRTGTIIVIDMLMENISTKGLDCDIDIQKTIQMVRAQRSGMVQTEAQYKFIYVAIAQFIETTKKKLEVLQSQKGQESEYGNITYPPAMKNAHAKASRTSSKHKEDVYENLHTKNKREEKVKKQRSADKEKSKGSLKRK

Row | Molecule | kcat/KM x 10^7 (PTP1B) | Km (R24M PTP1B) [µM] | kcat (R24M PTP1B) [s⁻¹] | kcat/KM x 10^7 (R24M PTP1B) | WT/R24M (R24M PTP1B) | Km (R47E PTP1B) [µM] | kcat (R47E PTP1B) [s⁻¹] | kcat/KM x 10^7 (R47E PTP1B) | WT/R47E (R47E PTP1B) | Km (SHP-1) [µM] | kcat (SHP-1) [s⁻¹] | kcat/KM x10^6 (SHP-1) | Km (SHP-2) [µM] | kcat (SHP-2) [s⁻¹] | kcat/KM x10^6 (SHP-2) | KM, steady-state dephosphorylation of the pY peptide [2] [µM] | further results
1 | Ac-AWGPLpYDEVQM-NH2 | 1.7 x 10^7 M^−1 s^−1 | 5 ± 0.5 | 36 ± 1 | 0.72 x 10^7 M^−1 s^−1 | 2.3 | 5.6 ± 0.4 | 34 ± 2 | 0.61 x 10^7 M^−1 s^−1 | 2.8 | – | – | – | – | – | – | – | –
2 | DPRGIpYDQVAG | 0.38 x 10^7 M^−1 s^−1 | 71 ± 1 | 36 ± 1 | 0.051 x 10^7 M^−1 s^−1 | 7.6 | 23 ± 1 | 35 ± 1 | 0.15 x 10^7 M^−1 s^−1 | 2.5 | – | – | – | – | – | – | – | –
3 | EEDNAWpYAA | 2.1 x 10^7 M^−1 s^−1 | 1.9 ± 0.1 | 35 ± 1 | 1.8 x 10^7 M^−1 s^−1 | 1.2 | 9.5 ± 0.4 | 32 ± 1 | 0.33 x 10^7 M^−1 s^−1 | 6.4 | – | – | – | – | – | – | – | kcat/KM x10^6 (PTP1B; WT catalytic domain aa 1–321, 100 mM HEPES pH 7.4, monitored at 282 nm): 21 x10^6 M^−1 s^−1
4 | EIFDFpYAA | – | – | – | – | – | – | – | – | – | 27 ± 4 | 32 ± 2 | 1.2 x10^6 M^−1 s^−1 | 54 ± 6 | 26 ± 1 | 0.48 x10^6 M^−1 s^−1 | – | –
5 | FDIDIpYAA | – | – | – | – | – | – | – | – | – | 13 ± 1 | 33 ± 1 | 2.5 x10^6 M^−1 s^−1 | 39 ± 5 | 30 ± 2 | 0.77 x10^6 M^−1 s^−1 | – | –
6 | FYDIDpYAA | – | – | – | – | – | – | – | – | – | 28 ± 2 | 66 ± 2 | 2.4 x10^6 M^−1 s^−1 | 66 ± 13 | 50 ± 4 | 0.75 x10^6 M^−1 s^−1 | – | –
7 | WAGDDpYAA | – | – | – | – | – | – | – | – | – | 45 ± 5 | 57 ± 2 | 1.3 x10^6 M^−1 s^−1 | 68 ± 15 | 36 ± 3 | 0.53 x10^6 M^−1 s^−1 | – | –
8 | Ac-AA[pY]DDAAA-NH2 (SMILES CC(=O)N[C@@H](C)C(=O)N[C@@H](C)C(=O)N[C@@H](Cc1ccc(OP(=O)(O)O)cc1)C(=O)N[C@@H](CC(=O)O)C(=O)N[C@@H](CC(=O)O)C(=O)N[C@@H](C)C(=O)N[C@@H](C)C(=O)N[C@@H](C)C(N)=O) [Ac-AApYDDAAA-NH2] | – | – | – | – | – | – | – | – | – | – | – | – | – | – | – | 6.5 | KM, steady-state dephosphorylation of the pY peptide [1]: 34 µM
9 | Ac-AA[pY]IRKRA-NH2 (SMILES CC[C@H](C)[C@H](NC(=O)[C@H](Cc1ccc(OP(=O)(O)O)cc1)NC(=O)[C@H](C)NC(=O)[C@H](C)NC(C)=O)C(=O)N[C@@H](CCCNC(=N)N)C(=O)N[C@@H](CCCCN)C(=O)N[C@@H](CCCNC(=N)N)C(=O)N[C@@H](C)C(N)=O) [Ac-AApYIRKRA-NH2] | – | – | – | – | – | – | – | – | – | – | – | – | – | – | – | 89 | KM, steady-state dephosphorylation of the pY peptide [3]: 52 µM
10 | Ac-ARKRI[pY]AA-NH2 (SMILES CC[C@H](C)[C@H](NC(=O)[C@H](CCCNC(=N)N)NC(=O)[C@H](CCCCN)NC(=O)[C@H](CCCNC(=N)N)NC(=O)[C@H](C)NC(C)=O)C(=O)N[C@@H](Cc1ccc(OP(=O)(O)O)cc1)C(=O)N[C@@H](C)C(=O)N[C@@H](C)C(N)=O) [Ac-ARKRIpYAA-NH2] | – | – | – | – | – | – | – | – | – | – | – | – | – | – | – | 166 | KM, steady-state dephosphorylation of the pY peptide [1]: 31 µM
